Experimental findings from ChEMBL document CHEMBL1150609, “New furanoid diterpenes from Caesalpinia pulcherrima” (2002) are described below.

The first test has as its system Trichophyton mentagrophytes. Kind of test: Antimicrobial activity against Trichophyton mentagrophytes UPCC 4193 assessed as antimicrobial index at 30 ug after 72 hrs. The test is classed as functional.
Conditions: not given
In the case of `C[C@H]1c2ccoc2C[C@H]2[C@H]1[C@@H](O)[C@@H](OC(=O)c1ccccc1)[C@@]1(O)C(C)(C)CCC[C@]21C` [ISOVOUACAPENOL C], the Activity is recorded as 0.3.

For `Cc1c2c(cc3occc13)[C@@]1(C)CCCC(C)(C)[C@]1(O)[C@H](OC(=O)c1ccccc1)C2` [ISOVOUACAPENOL D], the Activity is 0.2.

The next test deals with Escherichia coli. Kind of test: Antimicrobial activity against Escherichia coli UPCC 1195 assessed as antimicrobial index at 30 ug after 24 hrs. It counts as functional.
Conditions: not given
Take `O=C(N[C@H](CO)[C@H](O)c1ccc([N+](=O)[O-])cc1)C(Cl)Cl` [CHLORAMPHENICOL]: the Activity worked out at 1.4.

In the case of `C[C@H]1c2ccoc2C[C@H]2[C@H]1[C@@H](O)[C@@H](OC(=O)c1ccccc1)[C@@]1(O)C(C)(C)CCC[C@]21C` [ISOVOUACAPENOL C], the Activity stood at 0.2.

Regarding `Cc1c2c(cc3occc13)[C@@]1(C)CCCC(C)(C)[C@]1(O)[C@H](OC(=O)c1ccccc1)C2` [ISOVOUACAPENOL D], the Activity turned out to be 0.2.

The subject of another test is Bacillus subtilis. Kind of test: Antimicrobial activity against Bacillus subtilis UPCC 1149 assessed as clearing zone at 30 ug after 24 hrs. The conditions noted are these: read-out: IZ. It counts as functional. Put shortly: (§1)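 Agar-well diffusion. 24 h cultures were suspended in 0.1% peptone water at about 6 × 10^8 cells/mL, and 0.1 mL was seeded into a nutrient agar overlay. Three 10 mm wells were cut per plate, each loaded with sample in 95% EtOH (70 µg test sample; 30 µg standard). Plates were incubated at 30 ± 1 °C for 24 h, and the clear inhibition zone was measured in mm.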
As for `O=C(N[C@H](CO)[C@H](O)c1ccc([N+](=O)[O-])cc1)C(Cl)Cl` [CHLORAMPHENICOL], the zone of inhibition at 30 µg/disc was 35 mm.

In the case of `C[C@H]1c2ccoc2C[C@H]2[C@H]1[C@@H](O)[C@@H](OC(=O)c1ccccc1)[C@@]1(O)C(C)(C)CCC[C@]21C` [ISOVOUACAPENOL C], the zone of inhibition at 30 µg/disc came out at 15 mm.

With `Cc1c2c(cc3occc13)[C@@]1(C)CCCC(C)(C)[C@]1(O)[C@H](OC(=O)c1ccccc1)C2` [ISOVOUACAPENOL D], the zone of inhibition at 30 µg/disc was found to be 12 mm.

The next test relates to Bacillus subtilis. Nature of the test: Antimicrobial activity against Bacillus subtilis UPCC 1149 assessed as antimicrobial index at 30 ug after 24 hrs.
Conditions: not given
It counts as functional.
`O=C(N[C@H](CO)[C@H](O)c1ccc([N+](=O)[O-])cc1)C(Cl)Cl` [CHLORAMPHENICOL]: the Activity is on record as 2.5.

Consider `C[C@H]1c2ccoc2C[C@H]2[C@H]1[C@@H](O)[C@@H](OC(=O)c1ccccc1)[C@@]1(O)C(C)(C)CCC[C@]21C` [ISOVOUACAPENOL C], for which the Activity turned out to be 0.5.

On to `Cc1c2c(cc3occc13)[C@@]1(C)CCCC(C)(C)[C@]1(O)[C@H](OC(=O)c1ccccc1)C2` [ISOVOUACAPENOL D], for which the Activity came to 0.2.

Another test concerns Pseudomonas aeruginosa. Kind of test: Antimicrobial activity against Pseudomonas aeruginosa UPCC 1244 assessed as antimicrobial index at 30 ug after 24 hrs. The test is classed as functional.
Conditions: not given
For the compound `O=C(N[C@H](CO)[C@H](O)c1ccc([N+](=O)[O-])cc1)C(Cl)Cl` [CHLORAMPHENICOL], the Activity came to 0.2.

`C[C@H]1c2ccoc2C[C@H]2[C@H]1[C@@H](O)[C@@H](OC(=O)c1ccccc1)[C@@]1(O)C(C)(C)CCC[C@]21C` [ISOVOUACAPENOL C]: the Activity is on record as 0.2.

In the case of `Cc1c2c(cc3occc13)[C@@]1(C)CCCC(C)(C)[C@]1(O)[C@H](OC(=O)c1ccccc1)C2` [ISOVOUACAPENOL D], the Activity stood at 0.2.

Another test has as its system Pseudomonas aeruginosa. Nature of the test: Antimicrobial activity against Pseudomonas aeruginosa UPCC 1244 assessed as clearing zone at 30 ug after 24 hrs. The test is classed as functional. The conditions noted are these: read-out: IZ. Summed up:
as §1
On to `O=C(N[C@H](CO)[C@H](O)c1ccc([N+](=O)[O-])cc1)C(Cl)Cl` [CHLORAMPHENICOL], for which the zone of inhibition at 30 µg/disc came to 12 mm.

Take `C[C@H]1c2ccoc2C[C@H]2[C@H]1[C@@H](O)[C@@H](OC(=O)c1ccccc1)[C@@]1(O)C(C)(C)CCC[C@]21C` [ISOVOUACAPENOL C]: the zone of inhibition at 30 µg/disc worked out at 12 mm.

`Cc1c2c(cc3occc13)[C@@]1(C)CCCC(C)(C)[C@]1(O)[C@H](OC(=O)c1ccccc1)C2` [ISOVOUACAPENOL D]: the zone of inhibition at 30 µg/disc was determined as 12 mm.

The subject of another test is Staphylococcus aureus. Nature of the test: Antimicrobial activity against Staphylococcus aureus UPCC 1143 assessed as antimicrobial index at 30 ug after 24 hrs. The test is classed as functional.
Conditions: not given
Consider `O=C(N[C@H](CO)[C@H](O)c1ccc([N+](=O)[O-])cc1)C(Cl)Cl` [CHLORAMPHENICOL], for which the Activity is recorded as 1.8.

In the case of `C[C@H]1c2ccoc2C[C@H]2[C@H]1[C@@H](O)[C@@H](OC(=O)c1ccccc1)[C@@]1(O)C(C)(C)CCC[C@]21C` [ISOVOUACAPENOL C], the Activity was 0.6.

As for `Cc1c2c(cc3occc13)[C@@]1(C)CCCC(C)(C)[C@]1(O)[C@H](OC(=O)c1ccccc1)C2` [ISOVOUACAPENOL D], the Activity amounted to 0.2.

The next test deals with Trichophyton mentagrophytes. Nature of the test: Antimicrobial activity against Trichophyton mentagrophytes UPCC 4193 assessed as clearing zone at 30 ug after 72 hrs. The test is classed as functional. The conditions noted are these: read-out: IZ. Put shortly:
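T. mentagrophytes was grown as a 5-day culture and suspended in 0.1% peptone water at about 6 × 10^8 cells/mL. A 0.1 mL aliquot was seeded into a potato dextrose agar overlay with three 10 mm wells, each dosed in 95% EtOH (70 µg test sample; 30 µg standard). Plates were incubated at 30 ± 1 °C for 72 h, and the clear inhibition zone was read in mm.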
With `C[C@H]1c2ccoc2C[C@H]2[C@H]1[C@@H](O)[C@@H](OC(=O)c1ccccc1)[C@@]1(O)C(C)(C)CCC[C@]21C` [ISOVOUACAPENOL C], the zone of inhibition at 30 µg/disc is 13 mm.

Turning to `Cc1c2c(cc3occc13)[C@@]1(C)CCCC(C)(C)[C@]1(O)[C@H](OC(=O)c1ccccc1)C2` [ISOVOUACAPENOL D], the zone of inhibition at 30 µg/disc turned out to be 12 mm.

Another test deals with Escherichia coli. Nature of the test: Antimicrobial activity against Escherichia coli UPCC 1195 assessed as clearing zone at 30 ug after 24 hrs. The test is classed as functional. The conditions noted are these: read-out: IZ. Summed up:
as §1
`O=C(N[C@H](CO)[C@H](O)c1ccc([N+](=O)[O-])cc1)C(Cl)Cl` [CHLORAMPHENICOL]: the zone of inhibition at 30 µg/disc worked out at 24 mm.

Regarding `C[C@H]1c2ccoc2C[C@H]2[C@H]1[C@@H](O)[C@@H](OC(=O)c1ccccc1)[C@@]1(O)C(C)(C)CCC[C@]21C` [ISOVOUACAPENOL C], the zone of inhibition at 30 µg/disc was determined as 12 mm.

Take `Cc1c2c(cc3occc13)[C@@]1(C)CCCC(C)(C)[C@]1(O)[C@H](OC(=O)c1ccccc1)C2` [ISOVOUACAPENOL D]: the zone of inhibition at 30 µg/disc turned out to be 12 mm.

A further test has as its system Candida albicans. Nature of the test: Antimicrobial activity against Candida albicans UPCC 2168 assessed as clearing zone at 30 ug after 48 hrs. It counts as functional. The conditions noted are these: read-out: IZ. Summed up:
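C. albicans was grown as a 24 h culture, suspended at about 6 × 10^8 cells/mL in 0.1% peptone water, and 0.1 mL was seeded into a glucose yeast peptone agar overlay. Three 10 mm wells per plate received sample in 95% EtOH (70 µg test sample; 30 µg standard). Plates were incubated at 30 ± 1 °C for 48 h, and the clear growth-inhibition zone was measured in mm.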
Take `C[C@H]1c2ccoc2C[C@H]2[C@H]1[C@@H](O)[C@@H](OC(=O)c1ccccc1)[C@@]1(O)C(C)(C)CCC[C@]21C` [ISOVOUACAPENOL C]: the zone of inhibition at 30 µg/disc came out at 13 mm.

Take `Cc1c2c(cc3occc13)[C@@]1(C)CCCC(C)(C)[C@]1(O)[C@H](OC(=O)c1ccccc1)C2` [ISOVOUACAPENOL D]: the zone of inhibition at 30 µg/disc stood at 12 mm.

The next test has as its system Aspergillus niger. Kind of test: Antimicrobial activity against Aspergillus niger UPCC 3701 assessed as antimicrobial index at 30 ug after 48 hrs. It counts as functional.
Conditions: not given
Take `C[C@@H]1C[C@@H]([C@H](O)CC2CC(=O)NC(=O)C2)C(=O)[C@@H](C)C1` [CYCLOHEXIMIDE]: the Activity was 0.3.

In the case of `C[C@H]1c2ccoc2C[C@H]2[C@H]1[C@@H](O)[C@@H](OC(=O)c1ccccc1)[C@@]1(O)C(C)(C)CCC[C@]21C` [ISOVOUACAPENOL C], the Activity came out at 0.

With `Cc1c2c(cc3occc13)[C@@]1(C)CCCC(C)(C)[C@]1(O)[C@H](OC(=O)c1ccccc1)C2` [ISOVOUACAPENOL D], the Activity worked out at 0.

The subject of the next test is Staphylococcus aureus. Kind of test: Antimicrobial activity against Staphylococcus aureus UPCC 1143 assessed as clearing zone at 30 ug after 24 hrs. It counts as functional. The conditions noted are these: read-out: IZ. Put shortly: as §1
For the compound `O=C(N[C@H](CO)[C@H](O)c1ccc([N+](=O)[O-])cc1)C(Cl)Cl` [CHLORAMPHENICOL], the zone of inhibition at 30 µg/disc is 28 mm.

With `C[C@H]1c2ccoc2C[C@H]2[C@H]1[C@@H](O)[C@@H](OC(=O)c1ccccc1)[C@@]1(O)C(C)(C)CCC[C@]21C` [ISOVOUACAPENOL C], the zone of inhibition at 30 µg/disc stood at 16 mm.

As for `Cc1c2c(cc3occc13)[C@@]1(C)CCCC(C)(C)[C@]1(O)[C@H](OC(=O)c1ccccc1)C2` [ISOVOUACAPENOL D], the zone of inhibition at 30 µg/disc came to 12 mm.

The subject of another test is Candida albicans. Nature of the test: Antimicrobial activity against Candida albicans UPCC 2168 assessed as antimicrobial index at 30 ug after 48 hrs. It counts as functional.
Conditions: not given
`C[C@H]1c2ccoc2C[C@H]2[C@H]1[C@@H](O)[C@@H](OC(=O)c1ccccc1)[C@@]1(O)C(C)(C)CCC[C@]21C` [ISOVOUACAPENOL C]: the Activity was found to be 0.3.

On to `Cc1c2c(cc3occc13)[C@@]1(C)CCCC(C)(C)[C@]1(O)[C@H](OC(=O)c1ccccc1)C2` [ISOVOUACAPENOL D], for which the Activity was 0.2.

A further test has as its system Aspergillus niger. Nature of the test: Antimicrobial activity against Aspergillus niger UPCC 3701 assessed as clearing zone at 30 ug after 48 hrs. The conditions noted are these: read-out: IZ. The test is classed as functional.
In the case of `C[C@@H]1C[C@@H]([C@H](O)CC2CC(=O)NC(=O)C2)C(=O)[C@@H](C)C1` [CYCLOHEXIMIDE], the zone of inhibition at 30 µg/disc came to 13 mm.
